In the assay the test system is Plasmodium yoelii. The assay can be described thus: NOVARTIS: Antimalarial liver stage activity measured as reduction in Plasmodium yoelii schizont area in HepG2-A16-CD81 cells by immuno-fluorescence, and median schizont size at 10uM compound concentration. Format: functional, organism-based. The gist of the method:
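Host and parasite nuclei stained with Hoechst 33342, parasites with αPyHSP70 antibody; 25 images per well by high-content imaging; median parasite (schizont) area measured by automated image analysis, ~50 schizonts per experiment, two or more independent experiments.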

[1] abbreviates: Plasmodium yoelii, HepG2-A16-CD81.

Here are results for 67 molecules from ChEMBL document CHEMBL1789904, “Imaging of Plasmodium liver stages to drive next-generation antimalarial drug discovery” (Science, 2011).

Several values for one entry are separate records, joined by “and”; a condition that tells them apart may be missing. Equal entries are not always repeated.

`Brc1ccc(Nc2nc(NCc3ccco3)c3ccccc3n2)cc1` gave a Schizont size of 35.17 um. The molecule further gave a half-maximal inhibitory concentration (IC50) under setting [1] of 163 nM.

`COc1ccc2[nH]c3ccccc3c(=O)c2c1` yielded a Schizont size of 30.27 um. In addition, the IC50 under setting [1] came to 135 nM.

Regarding `c1ccc(OCCOc2ccc(Nc3ccnc4cc5ccccc5cc34)cc2)cc1`, the Schizont size was found to be 18.06 um. Besides, under setting [1], it took 67.5 nM to reach half-maximal inhibition (IC50).

Take `CCC1CN2CCc3cc(OC)c(OC)cc3C2CC1CC1NCCc2cc(OC)c(OC)cc21.Cl` (centres undefined): the Schizont size stood at 13.78 um. Also, half-maximal inhibition under setting [1] (IC50) required 80.2 nM.

Consider `OC1=C2C(=Nc3ccccc3SC2c2ccccc2)c2ccccc21` (centres undefined), for which the Schizont size turned out to be 28.39 um. The IC50 under setting [1] was 93.7 nM.

`COc1cccc(Nc2nc(NCCO)c3ccccc3n2)c1.Cl` displayed a Schizont size of 54.9 um. The IC50 under setting [1] came to 62.3 nM.

On to `Cc1nc2ccccc2c(O)c1CC=C(Cl)Cl`, for which the Schizont size is on record as 43.21 um. Further, under setting [1], the IC50 was 130 nM.

The molecule `CC(C)(C)C1CCc2[nH]c3ccccc3c(=O)c2C1` (centres undefined) showed a Schizont size of 22.13 um. In addition, the IC50 under setting [1] came to 98.3 nM.

The molecule `Oc1cccc2ccc(Nc3ccccn3)nc12` yielded a Schizont size of 30.16 um. Under setting [1], this molecule came in with an IC50 of 142 nM.

Regarding `CCCCc1c(C)nc2ccc(Br)cc2c1O`, the Schizont size amounted to 25.99 um. Further, 64.7 nM corresponded to half-maximal inhibition under setting [1] (IC50).

Regarding `CC(Oc1ccc(Cl)cc1Cl)c1nc(-c2ccc(NC(=O)c3ccco3)cc2)no1` (centres undefined), the Schizont size came out at 28.18 um. The IC50 under setting [1] was 154 nM.

In turn, `COc1ccc2nc(C)cc(Nc3ccc(Oc4ccc5ccccc5c4Cl)c(Cl)c3)c2c1` registered a Schizont size of 31 um. The molecule further gave an IC50 under setting [1] of 114 nM.

`CC1(C)N=C(N)N=C(N)N1c1ccccc1.Cl` returned a Schizont size of 37.05 um. This molecule showed an IC50 under setting [1] of 100 nM.

On to `c1ccc(-c2csc(Nc3nc4cc5c(cc4s3)OCO5)n2)nc1`, for which the Schizont size was 34.44 um. Besides, the IC50 under setting [1] was 78.9 nM.

Take `CCCCSc1oc(C)nc1[P+](c1ccccc1)(c1ccccc1)c1ccccc1`: the Schizont size is listed as 22.13 um. This molecule came in with an IC50 under setting [1] of 82.1 nM.

Consider `CCOc1ccc(Nc2nc(NCc3ccco3)c3ccccc3n2)cc1`, for which the Schizont size is recorded as 75.78 um. In addition, the IC50 under setting [1] worked out at 105 nM.

In turn, `CCCCCCCn1c2c(c(=N)c3ccccc31)CCC2.I` showed a Schizont size of 23.59 um. Under setting [1], this molecule had an IC50 of 76.5 nM.

In turn, `CC(C)NC(=O)c1cc(NC(=O)c2cccs2)ccc1N1CCc2ccccc2C1` gave a Schizont size of 26.93 um. Moreover, the IC50 under setting [1] stood at 74.8 nM.

`CCN1C(=O)N(CC)C(NNC(N)=S)C1NNC(N)=S` (centres undefined) displayed a Schizont size of 103.75 um. Under setting [1], this molecule had an IC50 of 68.6 nM.

`Clc1ccccc1-c1nc([P+](c2ccccc2)(c2ccccc2)c2ccccc2)c(N2CCOCC2)o1` came in with a Schizont size of 20.56 um. Besides, half-maximal inhibition under setting [1] (IC50) was put at 95.6 nM.

Consider `Cn1ncnc2c(=O)n(C)c(=O)nc1-2`, for which the Schizont size came to 12.53 um. In addition, under setting [1], the IC50 was 103 nM.

`C[C@@H]1CCC[C@@H](C[C@H]2Cc3cc(O)cc(O)c3C(=O)O2)O1` showed a Schizont size of 41.96 um. 112 nM corresponded to half-maximal inhibition under setting [1] (IC50).

With `CN(C)c1oc(-c2ccc(Cl)cc2Cl)nc1[P+](c1ccccc1)(c1ccccc1)c1ccccc1.[I-]`, the Schizont size is 19.41 um. The IC50 under setting [1] was determined as 129 nM.

Molecule `CCN(CC)CCCN(Cc1cc2cc(OC)c(OC)cc2[nH]c1=O)C(=S)Nc1cccc(Cl)c1` showed a Schizont size of 60.54 um. The molecule further registered an IC50 under setting [1] of 162 nM.

With `Cc1cc(C)nc(NC(=N)Nc2cccc(O)c2)n1`, the Schizont size was 88.2 um. This molecule had an IC50 under setting [1] of 152 nM.

The molecule `COc1ccc2sc(Nc3nc(-c4ccccn4)cs3)nc2c1` yielded a Schizont size of 28.91 um. This molecule gave an IC50 under setting [1] of 159 nM.

The molecule `CC(Oc1ccc(Cl)cc1Cl)c1nc(-c2ccc(NC(=O)c3cccs3)cc2)no1` (centres undefined) yielded a Schizont size of 21.92 um. In addition, under setting [1], the IC50 was determined as 114 nM.

`Cl.OCCNc1nc(Nc2ccc(F)cc2)nc2ccccc12` returned a Schizont size of 91.12 um. This molecule also had an IC50 under setting [1] of 136 nM.

Take `Cc1ccc(-c2cc3nc4c(c(O)n3n2)CCCC4)cc1`: the Schizont size turned out to be 26.41 um. The molecule also displayed an IC50 under setting [1] of 75.3 nM.

`Cc1nc([P+](c2ccccc2)(c2ccccc2)c2ccccc2)c(N2CCCCC2)o1`: the Schizont size turned out to be 25.57 um. This molecule also registered an IC50 under setting [1] of 82.4 nM.

Take `Cc1nc2cc(-c3ccc(I)cc3)nn2c(O)c1C`: the Schizont size was determined as 35.28 um. Moreover, the IC50 under setting [1] worked out at 118 nM.

Turning to `CC1(C)N=C(N)N=C(N)N1c1ccc(Oc2ccc(Cl)cc2)c(Cl)c1.Cl`, the Schizont size is listed as 27.76 um. Moreover, the IC50 under setting [1] amounted to 73 nM.

As to `Cc1cc(NC(c2cccc(Br)c2)c2ccc3cccnc3c2O)no1` (centres undefined), the Schizont size stood at 16.28 um. This molecule had an IC50 under setting [1] of 147 nM.

`COc1ccc(-c2n(C)c3ccccc3[n+]2CC(=O)OC2CC(C)CCC2C(C)C)cc1.[Cl-]` (centres undefined) displayed a Schizont size of 14.3 um. Also, the IC50 under setting [1] amounted to 156 nM.

Consider `Cc1oc2c(c1C(=O)NCCCn1ccnc1)C(=O)c1ccccc1C2=O`, for which the Schizont size came out at 12.53 um. Besides, half-maximal inhibition under setting [1] (IC50) was put at 119 nM.

With `CCOC(=O)c1cnc2ccc(OC)cc2c1O`, the Schizont size is 30.16 um and 29.96 um. Besides, the IC50 (hepg2-a16-cd81) was 135 nM and 293 nM.

`CC(=O)N(C1=C(N(C)C)C(=O)c2ccccc2C1=O)c1ccc(F)cc1` showed a Schizont size of 23.8 um. Further, inhibition under setting [1] was half-maximal at 57.3 nM (IC50).

`Cc1ccc2cc(C)c(Nc3ccc(Cl)cc3)nc2c1` came in with a Schizont size of 42.06 um. Under setting [1], this molecule yielded a 50% inhibitory concentration (IC50) of 148 nM.

The molecule `Cl.Fc1ccc(Nc2nc(NCc3ccco3)c3ccccc3n2)cc1` displayed a Schizont size of 45.3 um. For the same molecule, it took 74.9 nM to reach half-maximal inhibition under setting [1] (IC50).

For `O=c1c2ccccc2[nH]c2ccc(I)cc12`, the Schizont size was determined as 24.95 um. This molecule also yielded an IC50 under setting [1] of 105 nM.

As to `CCCCN(CC)CCNC(=O)C1c2ccccc2C(=O)N(Cc2ccc(F)cc2)C1c1ccc(OC)cc1` (centres undefined), the Schizont size was determined as 63.36 um. The same molecule gave an IC50 under setting [1] of 89.1 nM.

Molecule `O=C(Nc1ccc(-c2ccc(Cl)cc2)cc1)c1cccs1` registered a Schizont size of 31.73 um. Besides, it took 151 nM to reach half-maximal inhibition under setting [1] (IC50).

For `Cc1cccc2c1[nH]c1nc(SCC(C)C)nnc12`, the Schizont size is listed as 36.43 um. Moreover, half-maximal inhibition under setting [1] (IC50) was put at 152 nM.

As to `CCOC(=O)c1ccc(NCc2c(C)[nH]c3ccccc3c2=O)cc1`, the Schizont size is 18.27 um. Besides, half-maximal inhibition under setting [1] (IC50) required 137 nM.

Take `O=C(NC1CC1)c1ccc(CSCc2ccccc2Cl)o1`: the Schizont size was found to be 26.09 um. Under setting [1], the midpoint of inhibition, the IC50, lay at 140 nM.

For the molecule `O=C1c2ccccc2C2=Nc3ccccc3SC(c3cccc(F)c3)C12` (centres undefined), the Schizont size was determined as 30.06 um. For the same molecule, the IC50 under setting [1] turned out to be 162 nM.

In the case of `Br.Cc1ccnc(Nc2nc(-c3ccccn3)cs2)c1`, the Schizont size amounted to 19.21 um. This molecule yielded an IC50 under setting [1] of 95.6 nM.

`OC1=C2C(=Nc3ccccc3SC2c2cccs2)c2ccccc21` (centres undefined) came in with a Schizont size of 25.89 um. For the same molecule, the IC50 under setting [1] was found to be 90.4 nM.

For `c1ccc(CNc2nc(Nc3ccccc3)nc3ccccc23)cc1`, the Schizont size came out at 29.85 um. For the same molecule, 153 nM corresponded to half-maximal inhibition under setting [1] (IC50).

Molecule `CCCCCCOc1ccc(NC(=O)c2cccs2)cc1` displayed a Schizont size of 27.87 um. For the same molecule, 139 nM corresponded to half-maximal inhibition under setting [1] (IC50).

With `COc1ccccc1Nc1nc(NCc2ccccc2)c2ccccc2n1.Cl`, the Schizont size came to 40.29 um. The molecule further showed an IC50 under setting [1] of 91.3 nM.

On to `CCCCNC(=O)C1CCC(CN(Cc2c(Cl)cccc2Cl)S(=O)(=O)c2ccc(Br)cc2)CC1` (centres undefined), for which the Schizont size stood at 29.64 um. Also, under setting [1], the IC50 stood at 124 nM.

Molecule `O=C1C(Nc2ccc(O)cc2)=CC(=NS(=O)(=O)c2cccs2)c2ccccc21` had a Schizont size of 12.53 um. The half-maximal inhibitory concentration (IC50) under setting [1] stood at 85.6 nM.

Consider `COc1ccc(CN2CCOc3ccc(C(C)(O)CN(C)C)cc3C2)cc1C` (centres undefined), for which the Schizont size was determined as 87.05 um. The molecule also gave an IC50 under setting [1] of 67.5 nM.

`CCCCCC[n+]1ccccc1C=Cc1ccc(N(C)C)cc1.[I-]` showed a Schizont size of 16.8 um. The molecule also returned an IC50 under setting [1] of 55.9 nM.

As for `[Br-].c1ccc(-c2nn(-c3ccccc3)[n+](-c3ccccc3)n2)cc1`, the Schizont size is given as 26.51 um. Also, half-maximal inhibition under setting [1] (IC50) required 107 nM.

The molecule `O=c1c2c([nH]c3ccccc13)CCCCCCCCCC2` gave a Schizont size of 25.15 um. Moreover, inhibition under setting [1] was half-maximal at 99 nM (IC50).

Consider `CCC(C)(C)c1ccc(OCCOCC[n+]2ccccc2)c(C(C)(C)CC)c1.[Cl-]`, for which the Schizont size turned out to be 13.88 um. The IC50 under setting [1] turned out to be 96.2 nM.

Turning to `O=C(Nc1ccc2oc(-c3cccc4ccccc34)nc2c1)c1ccc([N+](=O)[O-])o1`, the Schizont size was found to be 13.99 um. Also, under setting [1], the IC50 worked out at 72.5 nM.

`O=C1C2=C(Nc3ccccc3SC2c2ccc(OCc3ccccc3)cc2)c2ccccc21` (centres undefined) came in with a Schizont size of 23.17 um. Also, half-maximal inhibition under setting [1] (IC50) was put at 58 nM.

For `N=c1c2c(n(Cc3ccc(Cl)cc3)c3c1CCC3)CCC2`, the Schizont size is listed as 32.57 um. Further, the IC50 under setting [1] is 91.1 nM.

`Cc1ccc(-c2cn3c([n+]2-c2ccc(C)cc2)CCCCC3)cc1` had a Schizont size of 27.24 um. Moreover, the IC50 under setting [1] is 146 nM.

In turn, `[I-].c1ccc(CSc2scnc2[P+](c2ccccc2)(c2ccccc2)c2ccccc2)cc1` returned a Schizont size of 21.61 um. Further, under setting [1], the IC50 stood at 68.5 nM.

`Oc1c(CN2CCN(Cc3ccc4cccnc4c3O)CC2)ccc2cccnc12` returned a Schizont size of 21.19 um. The molecule also showed an IC50 under setting [1] of 96.6 nM.

As to `COc1ccc(C2N(Cc3ccccc3)c3ccccc3N2Cc2ccccc2)cc1`, the Schizont size is 30.79 um. In addition, under setting [1], inhibition was half-maximal at 121 nM (IC50).

In turn, `OC1=C2C(=Nc3ccccc3SC2c2ccco2)c2ccccc21` (centres undefined) gave a Schizont size of 31.63 um. In addition, half-maximal inhibition under setting [1] (IC50) was put at 113 nM.

`Cc1nc2c(C)cccc2c(O)c1CC=C(Cl)Cl`: the Schizont size is reported as 31.21 um. Also, the IC50 under setting [1] is 169 nM.
